Source: ChEMBL document CHEMBL1144865, “N-aminoimidazole derivatives inhibiting retroviral replication via a yet unidentified mode of action” (J Med Chem, 2003)

What follows are compounds tested on Human immunodeficiency virus 1 (assay: Concentration required to inhibit the viral (HIV-1 NNRTI resistant strain) cytopathic effect by 50% in MT-4 cells.). Conditions: Human immunodeficiency virus 1, MT4.
Assay type: functional, organism-based
Summary of the method: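 MT-4 cells infected with HIV-1(III_B)-derived strain S0561945 (K103N + Y181C RT mutations, NNRTI-resistant). Cultured with varying compound concentrations; viability read on day 5 post-infection by MTT tetrazolium colorimetry. Value is the concentration giving 50% protection against virus-induced cytopathic effect. Cytotoxicity measured in parallel on mock-infected cells at day 5. Averages ± SD from at least two independent experiments.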

Structure (SMILES)	IC50
Cc1cccc(NN2C(S)=NC(C(C)C)C2c2ccccc2)c1 (stereo not drawn)	> 42.6 µM
Cc1cc(C)cc(NN2C(S)=NC(C)C2c2ccccc2)c1 (stereo not drawn)	> 194 µM
CCC1N=C(S)N(Nc2cccc(C)c2)C1c1ccccc1 (stereo not drawn)	≥ 53.6 µM

The compounds below were run on Human immunodeficiency virus 1 (assay: Concentration required to inhibit the viral (HIV-1 IIIB strain) cytopathic effect by 50% in MT-4 cells.). Conditions: Human immunodeficiency virus 1, MT4.
Assay type: functional, organism-based
Summary of the method: (§1)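 Virus-infected MT-4 cells cultured with serial compound dilutions; viability measured 5 days after infection by MTT tetrazolium colorimetric read-out. The value is the concentration protecting 50% of cells from viral cytopathic effect. Averages ± SD from at least two independent experiments. HIV-2 and SIV stocks came from infected MT-4 culture supernatants.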

Structure (SMILES)	IC50
Cc1cccc(NN2C(S)=NC(C(C)C)C2c2ccccc2)c1 (stereo not drawn)	> 42.6 µM
COC(=O)C1C(C)N=C(S)N1Nc1cccc(Cl)c1 (stereo not drawn)	> 190 µM
Cc1nc(S)n(Nc2cccc(Cl)c2)c1-c1ccc(Br)cc1	> 33.2 µM
Cc1ncn(Nc2cccc(Cl)c2)c1-c1cccc(C(N)=O)c1	> 260 µM
CCc1ccc(NN2C(S)=NC(C)C2c2ccccc2)cc1 (stereo not drawn)	> 34.5 µM
Cc1ncn(Nc2ccccc2)c1C	> 351 µM
Cc1cc(C)cc(NN2C(S)=NC(C)C2c2ccccc2)c1 (stereo not drawn)	1.03 µM
Cc1ncn(Nc2cccc(Cl)c2)c1-c1cccc(C(=O)O)c1	> 161 µM
Cc1c(-c2ccccc2)nc(S)n1Nc1cccc(Cl)c1	> 50 µM
COC(=O)c1c(C)ncn1Nc1cccc(Cl)c1	> 107 µM
CC1N=C(S)N(Nc2cc(Cl)ccc2Cl)C1c1ccccc1 (stereo not drawn)	> 147 µM
CCC1N=C(S)N(Nc2cccc(C)c2)C1c1ccccc1 (stereo not drawn)	17.6 µM
CSc1ccc(NN2C(S)=NC(C)C2c2ccccc2)cc1 (stereo not drawn)	> 53 µM
CC1N=C(S)N(Nc2cccc(Cl)c2)C1c1cccc(C(=O)O)c1 (stereo not drawn)	> 120 µM
COC(=O)c1cccc(-c2c(C)ncn2Nc2cccc(Cl)c2)c1	> 33.1 µM
COC(=O)c1cccc(C2C(C)N=C(S)N2Nc2cccc(Cl)c2)c1 (stereo not drawn)	> 67.4 µM
Cc1cccc(NN2C(S)=NC(C)C2c2cccc(C#N)c2)c1 (stereo not drawn)	> 45.6 µM
CCc1ncn(Nc2cccc(C)c2)c1-c1ccccc1	> 27.9 µM
COc1cccc(Nn2cnc(C)c2-c2ccccc2)c1	> 34.4 µM

Each compound was assayed on Simian immunodeficiency virus (assay: Concentration required to inhibit the viral (SIV mac251) cytopathic effect by 50% in MT-4 cells.). Conditions: Simian immunodeficiency virus, mac251, MT4.
Assay type: functional, organism-based, MT4
Summary of the method: as §1

Structure (SMILES)	IC50
Cc1cccc(NN2C(S)=NC(C(C)C)C2c2ccccc2)c1 (stereo not drawn)	> 42.6 µM
COC(=O)C1C(C)N=C(S)N1Nc1cccc(Cl)c1 (stereo not drawn)	> 190 µM
Cc1nc(S)n(Nc2cccc(Cl)c2)c1-c1ccc(Br)cc1	> 33.2 µM
Cc1ncn(Nc2cccc(Cl)c2)c1-c1cccc(C(N)=O)c1	> 260 µM
CCc1ccc(NN2C(S)=NC(C)C2c2ccccc2)cc1 (stereo not drawn)	> 34.5 µM
Cc1ncn(Nc2ccccc2)c1C	> 351 µM
Cc1cc(C)cc(NN2C(S)=NC(C)C2c2ccccc2)c1 (stereo not drawn)	> 194 µM
Cc1ncn(Nc2cccc(Cl)c2)c1-c1cccc(C(=O)O)c1	> 161 µM
Cc1c(-c2ccccc2)nc(S)n1Nc1cccc(Cl)c1	> 50 µM
COC(=O)c1c(C)ncn1Nc1cccc(Cl)c1	> 107 µM
CC1N=C(S)N(Nc2cc(Cl)ccc2Cl)C1c1ccccc1 (stereo not drawn)	> 147 µM
CCC1N=C(S)N(Nc2cccc(C)c2)C1c1ccccc1 (stereo not drawn)	> 53.6 µM
CSc1ccc(NN2C(S)=NC(C)C2c2ccccc2)cc1 (stereo not drawn)	> 53 µM
CC1N=C(S)N(Nc2cccc(Cl)c2)C1c1cccc(C(=O)O)c1 (stereo not drawn)	> 120 µM
COC(=O)c1cccc(-c2c(C)ncn2Nc2cccc(Cl)c2)c1	> 33.1 µM
COC(=O)c1cccc(C2C(C)N=C(S)N2Nc2cccc(Cl)c2)c1 (stereo not drawn)	> 67.4 µM
Cc1cccc(NN2C(S)=NC(C)C2c2cccc(C#N)c2)c1 (stereo not drawn)	> 45.6 µM
CCc1ncn(Nc2cccc(C)c2)c1-c1ccccc1	> 27.9 µM
COc1cccc(Nn2cnc(C)c2-c2ccccc2)c1	> 34.4 µM

What follows are compounds tested on Human immunodeficiency virus 2 (assay: Concentration required to inhibit the viral (HIV-2 ROD) cytopathic effect by 50% in MT-4 cells.). Conditions: Human immunodeficiency virus 2, MT4.
Assay type: functional, organism-based, MT4
Summary of the method: as §1

Structure (SMILES)	IC50
Cc1cccc(NN2C(S)=NC(C(C)C)C2c2ccccc2)c1 (stereo not drawn)	> 42.6 µM
COC(=O)C1C(C)N=C(S)N1Nc1cccc(Cl)c1 (stereo not drawn)	> 190 µM
Cc1nc(S)n(Nc2cccc(Cl)c2)c1-c1ccc(Br)cc1	> 33.2 µM
Cc1ncn(Nc2cccc(Cl)c2)c1-c1cccc(C(N)=O)c1	> 260 µM
CCc1ccc(NN2C(S)=NC(C)C2c2ccccc2)cc1 (stereo not drawn)	> 34.5 µM
Cc1ncn(Nc2ccccc2)c1C	> 351 µM
Cc1cc(C)cc(NN2C(S)=NC(C)C2c2ccccc2)c1 (stereo not drawn)	> 194 µM
Cc1ncn(Nc2cccc(Cl)c2)c1-c1cccc(C(=O)O)c1	> 161 µM
Cc1c(-c2ccccc2)nc(S)n1Nc1cccc(Cl)c1	> 50 µM
COC(=O)c1c(C)ncn1Nc1cccc(Cl)c1	> 107 µM
CC1N=C(S)N(Nc2cc(Cl)ccc2Cl)C1c1ccccc1 (stereo not drawn)	> 147 µM
CCC1N=C(S)N(Nc2cccc(C)c2)C1c1ccccc1 (stereo not drawn)	> 53.6 µM
CSc1ccc(NN2C(S)=NC(C)C2c2ccccc2)cc1 (stereo not drawn)	> 53 µM
CC1N=C(S)N(Nc2cccc(Cl)c2)C1c1cccc(C(=O)O)c1 (stereo not drawn)	> 120 µM
COC(=O)c1cccc(-c2c(C)ncn2Nc2cccc(Cl)c2)c1	> 33.1 µM
COC(=O)c1cccc(C2C(C)N=C(S)N2Nc2cccc(Cl)c2)c1 (stereo not drawn)	> 67.4 µM
Cc1cccc(NN2C(S)=NC(C)C2c2cccc(C#N)c2)c1 (stereo not drawn)	> 45.6 µM
CCc1ncn(Nc2cccc(C)c2)c1-c1ccccc1	> 27.9 µM
COc1cccc(Nn2cnc(C)c2-c2ccccc2)c1	> 34.4 µM

These compounds were tested on MT4 (assay: Concentration that reduced the MT-4 cell viability by 50%.). Conditions: Homo sapiens, MT4.
Assay type: functional, Homo sapiens
Summary of the method: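 Mock-infected MT-4 cells, run in parallel with the antiviral assay, were exposed to compound. Viability on day 5 was read by MTT colorimetry. The value is the concentration lowering viability by 50%. Averages ± SD from at least two independent experiments.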

Structure (SMILES)	CC50
Cc1cccc(NN2C(S)=NC(C(C)C)C2c2ccccc2)c1 (stereo not drawn)	42.6 µM
COC(=O)C1C(C)N=C(S)N1Nc1cccc(Cl)c1 (stereo not drawn)	190 µM
Cc1nc(S)n(Nc2cccc(Cl)c2)c1-c1ccc(Br)cc1	33.2 µM
Cc1ncn(Nc2cccc(Cl)c2)c1-c1cccc(C(N)=O)c1	260 µM
CCc1ccc(NN2C(S)=NC(C)C2c2ccccc2)cc1 (stereo not drawn)	34.5 µM
Cc1ncn(Nc2ccccc2)c1C	351 µM
Cc1cc(C)cc(NN2C(S)=NC(C)C2c2ccccc2)c1 (stereo not drawn)	194 µM
Cc1ncn(Nc2cccc(Cl)c2)c1-c1cccc(C(=O)O)c1	161 µM
Cc1c(-c2ccccc2)nc(S)n1Nc1cccc(Cl)c1	50 µM
COC(=O)c1c(C)ncn1Nc1cccc(Cl)c1	107 µM
CC1N=C(S)N(Nc2cc(Cl)ccc2Cl)C1c1ccccc1 (stereo not drawn)	147 µM
CCC1N=C(S)N(Nc2cccc(C)c2)C1c1ccccc1 (stereo not drawn)	53.6 µM
CSc1ccc(NN2C(S)=NC(C)C2c2ccccc2)cc1 (stereo not drawn)	53 µM
CC1N=C(S)N(Nc2cccc(Cl)c2)C1c1cccc(C(=O)O)c1 (stereo not drawn)	120 µM
COC(=O)c1cccc(-c2c(C)ncn2Nc2cccc(Cl)c2)c1	33.1 µM
COC(=O)c1cccc(C2C(C)N=C(S)N2Nc2cccc(Cl)c2)c1 (stereo not drawn)	67.4 µM
Cc1cccc(NN2C(S)=NC(C)C2c2cccc(C#N)c2)c1 (stereo not drawn)	45.6 µM
CCc1ncn(Nc2cccc(C)c2)c1-c1ccccc1	27.9 µM
COc1cccc(Nn2cnc(C)c2-c2ccccc2)c1	34.4 µM

The compounds below were run on Human immunodeficiency virus 1 (assay: Concentration required to inhibit the viral (HIV-1 NL4.3 strain) cytopathic effect by 50% in MT-4 cells.). Conditions: Human immunodeficiency virus 1, MT4.
Assay type: functional, organism-based
Summary of the method: as §1

Structure (SMILES)	IC50
Cc1cccc(NN2C(S)=NC(C(C)C)C2c2ccccc2)c1 (stereo not drawn)	> 42.6 µM
COC(=O)C1C(C)N=C(S)N1Nc1cccc(Cl)c1 (stereo not drawn)	> 190 µM
Cc1nc(S)n(Nc2cccc(Cl)c2)c1-c1ccc(Br)cc1	> 33.2 µM
Cc1ncn(Nc2cccc(Cl)c2)c1-c1cccc(C(N)=O)c1	> 260 µM
CCc1ccc(NN2C(S)=NC(C)C2c2ccccc2)cc1 (stereo not drawn)	> 34.5 µM
Cc1ncn(Nc2ccccc2)c1C	> 351 µM
Cc1cc(C)cc(NN2C(S)=NC(C)C2c2ccccc2)c1 (stereo not drawn)	0.87 µM
Cc1ncn(Nc2cccc(Cl)c2)c1-c1cccc(C(=O)O)c1	> 161 µM
Cc1c(-c2ccccc2)nc(S)n1Nc1cccc(Cl)c1	> 50 µM
COC(=O)c1c(C)ncn1Nc1cccc(Cl)c1	> 107 µM
CC1N=C(S)N(Nc2cc(Cl)ccc2Cl)C1c1ccccc1 (stereo not drawn)	> 147 µM
CCC1N=C(S)N(Nc2cccc(C)c2)C1c1ccccc1 (stereo not drawn)	12.8 µM
CSc1ccc(NN2C(S)=NC(C)C2c2ccccc2)cc1 (stereo not drawn)	> 53 µM
CC1N=C(S)N(Nc2cccc(Cl)c2)C1c1cccc(C(=O)O)c1 (stereo not drawn)	> 120 µM
COC(=O)c1cccc(-c2c(C)ncn2Nc2cccc(Cl)c2)c1	> 33.1 µM
COC(=O)c1cccc(C2C(C)N=C(S)N2Nc2cccc(Cl)c2)c1 (stereo not drawn)	> 67.4 µM
Cc1cccc(NN2C(S)=NC(C)C2c2cccc(C#N)c2)c1 (stereo not drawn)	> 45.6 µM
CCc1ncn(Nc2cccc(C)c2)c1-c1ccccc1	> 27.9 µM
COc1cccc(Nn2cnc(C)c2-c2ccccc2)c1	> 34.4 µM
